# Results published in paper PMC10981011 (Synthetic and Systems Biotechnology, 2024).
# Legend:
# [1] = tested on: Apg (acarbose-preferred glucosidase); experiment: In vitro reaction of Apg; type: in vitro ADME, Klebsiella grimontii TD1; settings: 10 μM Apg, 1 mM substrate, 37 °C, 2 h
# [2] = tested on: Mak1 (microbiome-derived acarbose kinase 1); experiment: In vitro reaction of Mak1; type: in vitro ADME, human microbiome; settings: 10 μM Mak1, 0.5 mM substrate, 2 mM ATP, 30 °C, 2 h
# How it was run: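 Mak1 expressed in E. coli Origami B (DE3) (1 mM IPTG, 16 °C, 18 h) and purified on Ni-NTA. Reactions used 100 mM Tris-HCl pH 7.0, 10 mM MgCl₂, 2 mM ATP, 10 μM Mak1 and 0.5 mM test compound. They ran at 30 °C for 2 h and were stopped with 2 volumes methanol. Control used heat-inactivated Mak1 (95 °C, 30 min). Phosphorylated product detected by LC-MS on an SB-Aq column.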
smiles,measurement,setting,value
C[C@H]1O[C@H](O[C@H]2[C@H](O)[C@@H](O)[C@@H](O[C@H]3[C@H](O)[C@@H](O)C(O)O[C@@H]3CO)O[C@@H]2CO)[C@H](O)[C@@H](O)[C@@H]1N[C@H]1C=C(CO)[C@@H](O)[C@H](O)[C@H]1O (some centres unmarked) [Acarbose],Hydrolysis by Apg,[1],completely converted
same,Phosphorylation by Mak1 (detection of phosphorylated product),[2],catalyzed the conversion of acarbose to O-7-phosphoryl-acarbose
